# Test results as given in ChEMBL document CHEMBL1137030, “Synthesis of chiral phosphoantigens and their activity in gamma delta T cell stimulation” (Bioorg Med Chem Lett, 2004).
# pEC50: −log10 of the molar value. Several values for one entry are separate records, joined by “and”; a condition that tells them apart may be missing. Identical values can stand only once.
# How the values were obtained:
# Assay type in all cases: functional, cell-based
# [1] = TNF-alpha release is determined to know human (JN.24 cloned) V gamma-2 V delta-2 T cell stimulation
# Procedure, shortened: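 JN.24 CD4+ clone, 1×10^5 cells/well, cultured in duplicate or triplicate with half-log antigen dilutions and 1×10^5 glutaraldehyde-fixed (0.05%) CP.EBV B cells as APC (1:1). Supernatants collected after 18 h; TNF-α quantified by sandwich ELISA against a TNF-α standard curve; EC50 from dose response.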
# [2] = Proliferation of human (JN.24 cloned) V gamma-2 V delta-2 T cell
# Procedure, shortened: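 JN.24 CD4+ clone, 1×10^5 cells/well, stimulated in duplicate or triplicate with half-log dilutions of antigen plus 1×10^5 CP.EBV B cells fixed with 0.05% glutaraldehyde (1:1). Supernatant removed at 18 h, then cultures pulsed with 1 µCi 3H-thymidine and harvested 16–18 h later; mean proliferation gives EC50.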
# [3] = TNF-alpha release is determined to know human (12g12 cloned) V gamma-2 V delta-2 T cell stimulation
# Procedure, shortened: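 12G12 cells (1×10^5/well) cocultured 1:1 with glutaraldehyde-fixed Va2 transformed fibrosarcoma cells as APC and half-log antigen dilutions, in duplicate or triplicate. Supernatant taken at 18 h, TNF-α measured by sandwich ELISA against a standard curve; EC50 from dose response.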
# [4] = Proliferation of human (12g12 cloned) V gamma-2 V delta-2 T cell
# Procedure, shortened: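 Clone 12G12 at 1×10^5 cells/well with 1×10^5 fixed Va2 fibrosarcoma cells as APC (1:1), exposed in duplicate or triplicate to half-log antigen dilutions. After 18 h supernatant removal, 1 µCi 3H-thymidine pulse; harvest 16–18 h later; EC50 from mean proliferation.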
SMILES,"pEC50 ([1]; Homo sapiens, T-cell)","pEC50 ([3]; Homo sapiens, T-cell)",pEC50 ([3]; t-cell),pEC50 ([1]; t-cell),"pEC50 ([2]; Homo sapiens, T-cell)","pEC50 ([4]; Homo sapiens, T-cell)",pEC50 ([4]; t-cell),pEC50 ([2]; t-cell)
C[C@@]1(CCOP(=O)(O)OP(=O)(O)O)CO1,–,–,8.89 and 8.43,–,–,9.00,9.00,8.85 and 8.51 and 8.89
O=P(O)(O)OP(=O)(O)OCC[C@@H]1CO1,< 4.00,–,–,–,< 4.00,–,–,–
"CC1(CCOP(=O)(O)OP(=O)(O)O)CO1 (single isomer, unassigned)",–,–,8.10 and 8.52,5.54 and 6.46 and 5.96,–,9.30,9.22,–

# Further lines, with some results ahead:
"pEC50 ([1]; Homo sapiens, T-cell)","pEC50 ([3]; Homo sapiens, T-cell)",pEC50 ([3]; t-cell),pEC50 ([1]; t-cell),SMILES,"pEC50 ([2]; Homo sapiens, T-cell)","pEC50 ([4]; Homo sapiens, T-cell)",pEC50 ([4]; t-cell),pEC50 ([2]; t-cell)
6.30,–,–,–,O=P(O)(O)OP(=O)(O)OCC[C@@H](O)CBr,5.92,–,–,–
5.70,–,–,–,O=P(O)(O)OP(=O)(O)OCC[C@H](O)CBr,5.40,–,–,–
–,8.05,8.10,–,C[C@@](O)(CBr)CCOP(=O)(O)OP(=O)(O)O,–,9.05,9.10,–
–,8.30,8.40,–,C[C@](O)(CBr)CCOP(=O)(O)OP(=O)(O)O,6.77,–,8.85 and 9.30,6.92 and 6.96 and 7.07
< 4.00,–,–,–,O=P(O)(O)OP(=O)(O)OCC[C@H]1CO1,< 4.00,–,–,–
